Assay results reported in ChEMBL document CHEMBL1126794, “2-(Quinuclidin-3-yl)pyrido[4,3-b]indol-1-ones and isoquinolin-1-ones. Potent conformationally restricted 5-HT3 receptor antagonists” (J Med Chem, 1993).

Experiments:
[1] = target: T1, Serotonin 3 (5-HT3) receptor (Rattus norvegicus, UniProt P35563+Q9JJ16); assay: Binding affinity against 5-hydroxytryptamine 3 (5-HT3) receptor in rat brain cortical membranes using radioligand [3H]quipazine; type: cell membranes
T1 sequence (P35563 whole entry): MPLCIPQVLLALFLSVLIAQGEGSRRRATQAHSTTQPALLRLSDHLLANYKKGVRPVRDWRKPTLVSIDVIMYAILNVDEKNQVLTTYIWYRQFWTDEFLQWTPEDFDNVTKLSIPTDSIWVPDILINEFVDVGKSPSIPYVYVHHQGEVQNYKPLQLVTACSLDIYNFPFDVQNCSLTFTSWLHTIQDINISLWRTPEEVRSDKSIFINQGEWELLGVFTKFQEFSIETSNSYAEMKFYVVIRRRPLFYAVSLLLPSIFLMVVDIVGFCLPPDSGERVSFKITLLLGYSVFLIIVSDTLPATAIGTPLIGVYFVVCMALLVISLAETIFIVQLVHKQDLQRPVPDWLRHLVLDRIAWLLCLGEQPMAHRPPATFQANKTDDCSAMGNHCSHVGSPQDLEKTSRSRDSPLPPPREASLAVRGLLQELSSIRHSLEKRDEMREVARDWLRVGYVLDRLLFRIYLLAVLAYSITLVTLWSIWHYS
T1 sequence (Q9JJ16 whole entry): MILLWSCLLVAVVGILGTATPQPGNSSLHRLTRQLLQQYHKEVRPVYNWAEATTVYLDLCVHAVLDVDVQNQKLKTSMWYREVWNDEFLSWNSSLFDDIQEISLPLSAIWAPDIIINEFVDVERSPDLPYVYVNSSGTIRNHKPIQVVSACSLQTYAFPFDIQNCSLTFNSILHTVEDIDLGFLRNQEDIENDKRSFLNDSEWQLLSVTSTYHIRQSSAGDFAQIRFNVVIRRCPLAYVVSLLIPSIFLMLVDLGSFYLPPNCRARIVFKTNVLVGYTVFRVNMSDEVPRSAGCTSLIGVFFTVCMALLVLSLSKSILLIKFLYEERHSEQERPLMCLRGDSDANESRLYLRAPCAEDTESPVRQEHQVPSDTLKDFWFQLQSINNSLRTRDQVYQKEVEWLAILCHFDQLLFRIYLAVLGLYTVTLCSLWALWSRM
Method in brief: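 Rat cerebral cortex membranes, washed in 50 mM Tris pH 7.4, incubated 45 min at 25 °C in Tris-Krebs buffer pH 7.4 with 0.3–0.7 nM [3H]quipazine plus 0.1 μM paroxetine. Ten test concentrations from 1e-12 to 1e-4 M. Nonspecific binding defined with 1.0 μM racemic zacopride. Filtration, scintillation counting, IC50 by iterative fit, Ki by Cheng-Prusoff. Means of ≥3 determinations, or of two.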

[2] = tested on: Rattus norvegicus; assay: Potency to inhibit bradycardiac effect measured by Von Bezold-Jarisch assay in 8 anesthetized rats; type: functional; conditions: read-out: ID50 (the source's name)
Method in brief: (§1)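 Male Sprague-Dawley rats, 250–380 g, under urethane (1.5 g/kg ip), with cannulated trachea and femoral veins; heart rate recorded by ECG. Lowest consistent bradycardic dose of 2-methyl-5-HT titrated iv, then given every 12 min. Increasing iv doses given 5 min before each challenge, with saline vehicle group.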

[3] = tested on: Rattus norvegicus; assay: Potency to inhibit bradycardiac effect measured by Von Bezold-Jarisch assay in 9 anesthetized rats; type: functional; conditions: Rattus norvegicus; read-out: ID50 (the source's name); method in brief: as §1

SMILES	Ki [1] [nM]	ED50 [2] [µg/kg]	ED50 [3] [µg/kg]
Cc1cccc(C(=O)N[C@@H]2CN3CCC2CC3)c1C	158		
O=C1c2ccccc2CCN1C1CN2CCC1CC2 (stereo not drawn)	10		
O=C(N[C@H]1CN2CCC1CC2)c1c2n(c3ccccc13)CCCC2	12.6		
Cc1cccc2c(=O)n(C3CN4CCC3CC4)cc(C)c12.Cl (stereo not drawn)	1	0.25	
Cc1c(C(=O)NC2CN3CCC2CC3)c2ccccc2n1C (stereo not drawn)	39.8		
Cc1ccccc1C(=O)NC1CN2CCC1CC2 (stereo not drawn)	631		
Cl.O=c1c2cccc3c2c(cn1C1CN2CCC1CC2)CC3 (stereo not drawn)	0.631		0.18
CN1C2CCC1CC(n1cc3c4c(cccc4c1=O)CCC3)C2 (stereo not drawn)	0.794	0.65	
CCCc1cn([C@@H]2CN3CCC2CC3)c(=O)c2ccccc12	5.01		
Cc1cccc2c(=O)n(C3CN4CCC3CC4)ccc12.Cl (stereo not drawn)	0.631	0.1	
Cl.O=c1c2cccc3c2c(cn1[C@@H]1CN2CCC1CC2)CCCC3	0.398	0.09	
COc1cccc2c(=O)n(C3CC4CCC(C3)N4C)ccc12 (stereo not drawn)	2.51		
O=c1c2c3ccccc3n3c2c(cn1[C@@H]1CN2CCC1CC2)CCC3			0.05
O=C1c2cccc3c2[C@H](CCC3)CN1[C@H]1CN2CCC1CC2	2.51		
O=C(N[C@@H]1CN2CCC1CC2)c1c2n(c3ccccc13)CCCCC2	5.01		
COc1ccc2c(=O)n([C@@H]3CN4CCC3CC4)cc3c2c1CCC3	12.6		
O=c1c2cccc(Cl)c2ccn1[C@@H]1CN2CCC1CC2	2.51		
O=c1c2ccccc2ccn1[C@@H]1CN2CCC1CC2	3.98		
CCc1cccc2c1CCN(C1CN3CCC1CC3)C2=O.Cl (stereo not drawn)	0.2	0.18	
COc1cc(N)c(Cl)cc1C(=O)N[C@@H]1CN2CCC1CC2	0.251		
O=c1c2ccccc2c(-c2ccccc2)cn1[C@@H]1CN2CCC1CC2	2.51		
Cn1cc(C(=O)NC2CN3CCC2CC3)c2ccccc21 (stereo not drawn)	2		
